Source: article PMC10787258 (Current Research in Toxicology, 2023)
“Also recorded” adds a separate entry of the source.

Experiments:
[1] = tested on: juvenile male and female Sprague-Dawley rats; assay: Four-day oral exposure, serum thyroid hormones; assay type: in vivo, rat
How it was run: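 Weanling Sprague-Dawley rats arrived PND21 and were fed AIN-93 diet (iodide 225 ng/g). Groups were weight-ranked, n = 6 per sex per dose. Daily oral gavage PND 27–30 at 0, 125, 250 or 500 mg/kg in 1 % methyl cellulose suspension, adjusted to daily body weight. Decapitation ~2 hr after 4th dose. Trunk serum total T4/T3 by RIA kits (LOD 1.24, 0.50 ng/ml). One-way ANOVA, Dunnett's; mean ± SEM.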

deiodinase = conditions: ToxCast in vitro; ref Olker et al., 2019; cited from earlier work
[2] = tested on: juvenile male Sprague-Dawley rats; assay: Eight-day oral exposure, serum thyroid hormones, TSH and thyroid weight; assay type: in vivo, rat
liver = conditions: 98 % pure technical grade, up to 73 mg/kg; ref U.S. EPA, 2021; cited from earlier work
thyroid peroxidase = conditions: ToxCast in vitro; ref Paul Friedman et al., 2016; cited from earlier work
[3] = Oxyfluorfen quantitation in serum and thyroid gland; assay type: in vivo, rat
How it was run: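 Serum came from 4-day gavage (0–500 mg/kg) and male 8-day gavage (PND27–34, 0–62.5 mg/kg); thyroids came from 8-day rats. Serum (60 µL) was spiked with d5-labelled internal standard, equilibrated 30 min at room temperature, then protein-precipitated with acetonitrile. LC/MS/MS used positive ESI in MRM mode with isotope dilution and serum-matched calibration (2.5–5000 ng/ml). LOQ 25 ng/mL serum, 2.5 ng/g thyroid; results below LOQ reported ND.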

[4] = higher purity (>98 %) oxyfluorfen; ref RED 2002; 2019; cited from earlier work
[5] = cited from earlier work
thyroid cancer = conditions: human epidemiology, California; ref Omidakhsh et al., 2022; cited from earlier work
[6] = Body weight, percent growth and general toxicity in 4- and 8-day studies; assay type: in vivo, rat
hNIS-HEK293T-EPA cells = conditions: any concentration tested up to 100 μM; ref Buckalew et al., 2020; cited from earlier work
FRTL-5 cells = conditions: any concentration tested up to 100 μM; ref Buckalew et al., 2020; cited from earlier work
mouse and rabbit = mouse and rabbit studies; ref U.S. EPA, 2021; cited from earlier work
[7] = target: T1, human sodium iodide symporter (NIS) (Homo sapiens, UniProt Q92911); assay: hNIS-HEK293T-EPA radioactive iodide uptake; assay type: cell-based
T1 sequence (Q92911 1-643): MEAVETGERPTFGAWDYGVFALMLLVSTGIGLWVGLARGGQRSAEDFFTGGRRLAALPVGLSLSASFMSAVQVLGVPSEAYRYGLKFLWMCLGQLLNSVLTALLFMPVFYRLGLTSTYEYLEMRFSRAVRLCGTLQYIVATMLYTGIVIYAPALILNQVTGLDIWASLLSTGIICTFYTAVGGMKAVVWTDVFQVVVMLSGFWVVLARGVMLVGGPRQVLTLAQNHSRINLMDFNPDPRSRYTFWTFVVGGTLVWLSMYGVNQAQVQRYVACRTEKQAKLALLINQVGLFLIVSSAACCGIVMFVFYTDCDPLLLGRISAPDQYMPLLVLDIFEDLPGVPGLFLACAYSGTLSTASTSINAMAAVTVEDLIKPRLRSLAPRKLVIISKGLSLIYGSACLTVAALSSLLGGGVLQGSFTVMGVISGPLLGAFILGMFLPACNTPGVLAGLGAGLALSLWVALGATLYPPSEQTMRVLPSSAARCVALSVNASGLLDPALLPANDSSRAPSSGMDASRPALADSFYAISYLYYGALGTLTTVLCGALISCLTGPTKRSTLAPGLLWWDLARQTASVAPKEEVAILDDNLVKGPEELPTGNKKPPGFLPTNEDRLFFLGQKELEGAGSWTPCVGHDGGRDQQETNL

[8] = 8 days oral, any treatment group (0.8125 to 62.5 mg/kg)

Which results are given for `CCOc1cc(Oc2ccc(C(F)(F)F)cc2Cl)ccc1[N+](=O)[O-]` [oxyfluorfen, 2-chloro-1-(3-ethoxy-4-nitrophenoxy)-4(trifluoromethyl)benzene]?
Decrease in serum T3 ([1]; female, 4 days oral, 125 mg/kg): 18%; Decrease in serum T4 ([1]; female, 4 days oral, 125 mg/kg): ~55%; Serum T3 vs control ([1]; female, 4 days oral, 125 mg/kg): significantly suppressed; Serum T3 vs control ([1]; female, 4 days oral, 250 mg/kg): not significantly suppressed; Serum T3 vs control ([1]; female, 4 days oral, 500 mg/kg): significantly suppressed; Total serum thyroxine (T4) ([1]; male and female, 4 days, all doses (125, 250, 500 mg/kg/day)): suppressed; Decrease in serum T3 ([1]; male, 4 days oral, 125 mg/kg): 35%; Decrease in serum T4 ([1]; male, 4 days oral, 125 mg/kg): 68%; Suppression of serum T3 ([1]; male, 4 days oral, 125 to 500 mg/kg): approximately 30%; Suppression of serum T4 ([1]; male, 4 days oral, all doses (125, 250, 500 mg/kg)): 70%; Activity in deiodinase inhibition assay (deiodinase): no reported thyroid activity; LOEL for suppression of serum T4 ([2]; 8-day daily oral exposure): 3.25 mg/kg; NOEL for serum T4 ([2]; 8-day daily oral exposure): 1.625 mg/kg; LOEL for suppression of serum T3 ([2]; 8-day oral exposure): 62.5 mg/kg/day; LOEL for suppression of serum T4 ([2]; 8-day oral exposure): 3.25 mg/kg/day; Serum T3 vs control ([2]; 8 days oral, 62.5 mg/kg): significantly suppressed; Serum T3 vs control ([2]; 8 days oral, 15 and 31.25 mg/kg): non-significant decrease; Serum TSH [2, 8]: no significant differences; also recorded: No significant effects; also recorded: no significant changes; Thyroid weight [2, 8]: No changes; also recorded: no significant differences; Liver tumor incidence (liver): has not shown liver tumor incidence; Activity in thyroid peroxidase inhibition assay (thyroid peroxidase): no reported thyroid activity; Serum oxyfluorfen detection ([3]; all treated serum samples, 4- and 8-day studies): detected; Kp at 8 days ([3]; male, Sprague-Dawley, rat, thyroid gland / serum, oral, 62.5 mg/kg): 2 to 3; Acute oral, dermal, and inhalation toxicity [4]: low oral toxicity; Tissues with the highest levels of oxyfluorfen ([5]; following acute exposure, ref U.S. EPA, 2019): lung, thyroid, liver, ovaries, kidneys, adrenals and fat; Half-life ([5]; in the rat, ref 2002 RED): approximately 30 h; Association with the occurrence of thyroid cancer (thyroid cancer): increased odds ratio; Final body weight or percent growth ([6]; 4- or 8-day treatment, any dose, male or female): did not significantly affect; Visible signs of toxicity ([6]; daily observations, all treated animals): no visible signs of toxicity; Cytotoxicity (hNIS-HEK293T-EPA cells): no observed cytotoxicity; also recorded: no confounding cytotoxicity; Cytotoxicity (FRTL-5 cells): no observed cytotoxicity; also recorded: no confounding cytotoxicity; Current guideline NOELs and LOELs (mouse and rabbit): 33 mg/kg; IC50 [7]: 2000 nM
